Laboratory results: ChEMBL document CHEMBL5143728, “Next-Generation Diprovocims with Potent Human and Murine TLR1/TLR2 Agonist Activity That Activate the Innate and Adaptive Immune Response” (J Med Chem, 2022)

Assays:
Toll-like receptor 1/2 = Toll-like receptor 1/2 (Homo sapiens, UniProt O60603+Q15399); assay: Agonist activity at TLR1/TLR2 in human THP-1 derived macrophages assessed as stimulation of TNF alpha release measured for 4 hrs by ELISA based assay relative to diprovocim-1; type: cell-based; set-up: Activity: concentration or dose not given beside the values
How it was run: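 THP-1 cells differentiated with 100 nM PMA in RPMI/10% FBS for 24 h, washed, then rested 24 h in fresh medium. Seeded at 0.5 × 10⁵ cells/well and exposed to graded compound concentrations for 4 h, with final DMSO held at 0.1%. LPS served as positive control and DMSO as negative control. Supernatant human TNF-α was read by ELISA. EC50 from duplicate means.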

[1] = biological target: Toll-like receptor 1/2 (Mus musculus) (UniProt Q9QUN7+Q9EPQ1); assay: Agonist activity at TLR1/TLR2 in wild type C57BL/6J mouse macrophages assessed as stimulation of TNF alpha release measured for 4 hrs by ELISA based assay relative to diprovocim-1; type: cell-based; set-up: Activity: concentration or dose not given beside the values; details: Macrophage, filed as agonist
How it was run: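 Thioglycolate-elicited peritoneal macrophages from wild type C57BL/6J mice, harvested by PBS lavage 4 d after i.p. 4% thioglycolate. Cultured in DMEM/10% FBS at 37 °C, 5% CO2, seeded at 1 × 10⁵ cells/well and exposed to graded compound concentrations for 4 h, with final DMSO ≤0.5% held constant. LPS served as positive control. Supernatant mouse TNF-α was read by ELISA. EC50 from duplicate means.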

| Structure (SMILES) | Activity (Toll-like receptor 1/2; filed as agonist) | Activity [1] | Activity (Toll-like receptor 1/2) |
| --- | --- | --- | --- |
| COC(=O)CNC(=O)OCCCCCCCCCCCCNC(=O)[C@@H]1CN(C(=O)c2ccc(C(=O)N3C[C@@H](C(=O)N[C@H]4C[C@@H]4c4ccccc4)[C@H](C(=O)N[C@H]4C[C@@H]4c4ccccc4)C3)cc2)C[C@H]1C(=O)N[C@H]1C[C@@H]1c1ccccc1 | 90% | 90% | – |
| CC(C)(C)OC(=O)N[C@@H](CSCc1ccccc1)C(=O)OCCCCCCCCCCCCNC(=O)[C@@H]1CN(C(=O)c2ccc(C(=O)N3C[C@@H](C(=O)N[C@H]4C[C@@H]4c4ccccc4)[C@H](C(=O)N[C@H]4C[C@@H]4c4ccccc4)C3)cc2)C[C@H]1C(=O)N[C@H]1C[C@@H]1c1ccccc1 | 100% | 200% | – |
| Nc1ccc(CCCCCCCCNC(=O)[C@@H]2CN(C(=O)c3ccc(C(=O)N4C[C@@H](C(=O)N[C@H]5C[C@@H]5c5ccccc5)[C@H](C(=O)N[C@H]5C[C@@H]5c5ccccc5)C4)cc3)C[C@H]2C(=O)N[C@H]2C[C@@H]2c2ccccc2)cc1 | 100% | 250% | – |
| CC(C)(C)OC(=O)CNC(=O)CCCCCCCCCCCNC(=O)[C@@H]1CN(C(=O)c2ccc(C(=O)N3C[C@@H](C(=O)N[C@H]4C[C@@H]4c4ccccc4)[C@H](C(=O)N[C@H]4C[C@@H]4c4ccccc4)C3)cc2)C[C@H]1C(=O)N[C@H]1C[C@@H]1c1ccccc1 | 100% | 70% | – |
| CC(C)(C)OC(=O)c1ccc(C(=O)NCC(=O)OCCCCCCCCCCCCNC(=O)[C@@H]2CN(C(=O)c3ccc(C(=O)N4C[C@@H](C(=O)N[C@H]5C[C@@H]5c5ccccc5)[C@H](C(=O)N[C@H]5C[C@@H]5c5ccccc5)C4)cc3)C[C@H]2C(=O)N[C@H]2C[C@@H]2c2ccccc2)cc1 | 100% | 130% | – |
| O=C(CO)OCCCCCCCCCCCCNC(=O)[C@@H]1CN(C(=O)c2ccc(C(=O)N3C[C@@H](C(=O)N[C@H]4C[C@@H]4c4ccccc4)[C@H](C(=O)N[C@H]4C[C@@H]4c4ccccc4)C3)cc2)C[C@H]1C(=O)N[C@H]1C[C@@H]1c1ccccc1 | 100% | 140% | – |
| CC(C)(C)OC(=O)NCCOCCCCCCCCCCCCNC(=O)[C@@H]1CN(C(=O)c2ccc(C(=O)N3C[C@@H](C(=O)N[C@H]4C[C@@H]4c4ccccc4)[C@H](C(=O)N[C@H]4C[C@@H]4c4ccccc4)C3)cc2)C[C@H]1C(=O)N[C@H]1C[C@@H]1c1ccccc1 | 100% | 220% | – |
| O=C(CNC(=O)C(F)(F)F)OCCCCCCCCCCCCNC(=O)[C@@H]1CN(C(=O)c2ccc(C(=O)N3C[C@@H](C(=O)N[C@H]4C[C@@H]4c4ccccc4)[C@H](C(=O)N[C@H]4C[C@@H]4c4ccccc4)C3)cc2)C[C@H]1C(=O)N[C@H]1C[C@@H]1c1ccccc1 | 100% | 100% | – |
| O=C(NCCCCCCCCc1ccc(O)cc1)[C@@H]1CN(C(=O)c2ccc(C(=O)N3C[C@@H](C(=O)N[C@H]4C[C@@H]4c4ccccc4)[C@H](C(=O)N[C@H]4C[C@@H]4c4ccccc4)C3)cc2)C[C@H]1C(=O)N[C@H]1C[C@@H]1c1ccccc1 | 90% | 380% | – |
| O=C(O)CCCCCCCCCCCNC(=O)[C@@H]1CN(C(=O)c2ccc(C(=O)N3C[C@@H](C(=O)N[C@H]4C[C@@H]4c4ccccc4)[C@H](C(=O)N[C@H]4C[C@@H]4c4ccccc4)C3)cc2)C[C@H]1C(=O)N[C@H]1C[C@@H]1c1ccccc1 | 100% | 110% | – |
| O=C(O)c1ccc(C(=O)OCCCCCCCCCCCCNC(=O)[C@@H]2CN(C(=O)c3ccc(C(=O)N4C[C@@H](C(=O)N[C@H]5C[C@@H]5c5ccccc5)[C@H](C(=O)N[C@H]5C[C@@H]5c5ccccc5)C4)cc3)C[C@H]2C(=O)N[C@H]2C[C@@H]2c2ccccc2)cc1 | 100% | 120% | – |
| CC(C)(C)OC(=O)Nc1ccc(C(=O)OCCCCCCCCCCCCNC(=O)[C@@H]2CN(C(=O)c3ccc(C(=O)N4C[C@@H](C(=O)N[C@H]5C[C@@H]5c5ccccc5)[C@H](C(=O)N[C@H]5C[C@@H]5c5ccccc5)C4)cc3)C[C@H]2C(=O)N[C@H]2C[C@@H]2c2ccccc2)cc1 | 90% | 540% | – |
| CC(C)(C)OC(=O)C(=O)NCC(=O)OCCCCCCCCCCCCNC(=O)[C@@H]1CN(C(=O)c2ccc(C(=O)N3C[C@@H](C(=O)N[C@H]4C[C@@H]4c4ccccc4)[C@H](C(=O)N[C@H]4C[C@@H]4c4ccccc4)C3)cc2)C[C@H]1C(=O)N[C@H]1C[C@@H]1c1ccccc1 | 110% | 400% | – |
| CC(C)(C)C(=O)NCC(=O)OCCCCCCCCCCCCNC(=O)[C@@H]1CN(C(=O)c2ccc(C(=O)N3C[C@@H](C(=O)N[C@H]4C[C@@H]4c4ccccc4)[C@H](C(=O)N[C@H]4C[C@@H]4c4ccccc4)C3)cc2)C[C@H]1C(=O)N[C@H]1C[C@@H]1c1ccccc1 | 110% | 110% | – |
| O=C(O)c1ccc(C(=O)NCCOCCCCCCCCCCCCNC(=O)[C@@H]2CN(C(=O)c3ccc(C(=O)N4C[C@@H](C(=O)N[C@H]5C[C@@H]5c5ccccc5)[C@H](C(=O)N[C@H]5C[C@@H]5c5ccccc5)C4)cc3)C[C@H]2C(=O)N[C@H]2C[C@@H]2c2ccccc2)cc1 | 100% | 50% | – |
| CNC(=O)CCCCCCCCCCCNC(=O)[C@@H]1CN(C(=O)c2ccc(C(=O)N3C[C@@H](C(=O)N[C@H]4C[C@@H]4c4ccccc4)[C@H](C(=O)N[C@H]4C[C@@H]4c4ccccc4)C3)cc2)C[C@H]1C(=O)N[C@H]1C[C@@H]1c1ccccc1 | 120% | 150% | – |
| O=C(CNC(=O)C(=O)O)OCCCCCCCCCCCCNC(=O)[C@@H]1CN(C(=O)c2ccc(C(=O)N3C[C@@H](C(=O)N[C@H]4C[C@@H]4c4ccccc4)[C@H](C(=O)N[C@H]4C[C@@H]4c4ccccc4)C3)cc2)C[C@H]1C(=O)N[C@H]1C[C@@H]1c1ccccc1 | 120% | 250% | – |
| CC(C)(C)OC(=O)N[C@@H](CCC(=O)OCc1ccccc1)C(=O)OCCCCCCCCCCCCNC(=O)[C@@H]1CN(C(=O)c2ccc(C(=O)N3C[C@@H](C(=O)N[C@H]4C[C@@H]4c4ccccc4)[C@H](C(=O)N[C@H]4C[C@@H]4c4ccccc4)C3)cc2)C[C@H]1C(=O)N[C@H]1C[C@@H]1c1ccccc1 | 100% | 210% | – |
| CC(C)(C)OC(=O)NCCOCCOCCOCCOCCC(=O)OCCCCCCCCCCCCNC(=O)[C@@H]1CN(C(=O)c2ccc(C(=O)N3C[C@@H](C(=O)N[C@H]4C[C@@H]4c4ccccc4)[C@H](C(=O)N[C@H]4C[C@@H]4c4ccccc4)C3)cc2)C[C@H]1C(=O)N[C@H]1C[C@@H]1c1ccccc1 | 90% | 150% | – |
| CC[C@H](C)[C@H](NC(=O)OC(C)(C)C)C(=O)OCCCCCCCCCCCCNC(=O)[C@@H]1CN(C(=O)c2ccc(C(=O)N3C[C@@H](C(=O)N[C@H]4C[C@@H]4c4ccccc4)[C@H](C(=O)N[C@H]4C[C@@H]4c4ccccc4)C3)cc2)C[C@H]1C(=O)N[C@H]1C[C@@H]1c1ccccc1 | 100% | 140% | – |
| CC(C)(C)OC(=O)NNC(=O)OCCCCCCCCCCCCNC(=O)[C@@H]1CN(C(=O)c2ccc(C(=O)N3C[C@@H](C(=O)N[C@H]4C[C@@H]4c4ccccc4)[C@H](C(=O)N[C@H]4C[C@@H]4c4ccccc4)C3)cc2)C[C@H]1C(=O)N[C@H]1C[C@@H]1c1ccccc1 | 100% | 220% | – |
| CC(C)(C)OC(=O)NC1(C(=O)OCCCCCCCCCCCCNC(=O)[C@@H]2CN(C(=O)c3ccc(C(=O)N4C[C@@H](C(=O)N[C@H]5C[C@@H]5c5ccccc5)[C@H](C(=O)N[C@H]5C[C@@H]5c5ccccc5)C4)cc3)C[C@H]2C(=O)N[C@H]2C[C@@H]2c2ccccc2)CC1 | 100% | 220% | – |
| CC(C)(C)OC(=O)c1ccc(C(=O)NCCOCCCCCCCCCCCCNC(=O)[C@@H]2CN(C(=O)c3ccc(C(=O)N4C[C@@H](C(=O)N[C@H]5C[C@@H]5c5ccccc5)[C@H](C(=O)N[C@H]5C[C@@H]5c5ccccc5)C4)cc3)C[C@H]2C(=O)N[C@H]2C[C@@H]2c2ccccc2)cc1 | 110% | 160% | – |
| CC(C)[C@H](NC(=O)OC(C)(C)C)C(=O)OCCCCCCCCCCCCNC(=O)[C@@H]1CN(C(=O)c2ccc(C(=O)N3C[C@@H](C(=O)N[C@H]4C[C@@H]4c4ccccc4)[C@H](C(=O)N[C@H]4C[C@@H]4c4ccccc4)C3)cc2)C[C@H]1C(=O)N[C@H]1C[C@@H]1c1ccccc1 | 100% | 180% | – |
| C#CCN(C)CC(=O)OCCCCCCCCCCCCNC(=O)[C@@H]1CN(C(=O)c2ccc(C(=O)N3C[C@@H](C(=O)N[C@H]4C[C@@H]4c4ccccc4)[C@H](C(=O)N[C@H]4C[C@@H]4c4ccccc4)C3)cc2)C[C@H]1C(=O)N[C@H]1C[C@@H]1c1ccccc1 | 40% | 100% | – |
| CC(C)(C)Oc1ccc(C(=O)OCCCCCCCCCCCCNC(=O)[C@@H]2CN(C(=O)c3ccc(C(=O)N4C[C@@H](C(=O)N[C@H]5C[C@@H]5c5ccccc5)[C@H](C(=O)N[C@H]5C[C@@H]5c5ccccc5)C4)cc3)C[C@H]2C(=O)N[C@H]2C[C@@H]2c2ccccc2)cc1 | – | 150% | < 50% |
| O=C(CNC(=O)OCC(Cl)(Cl)Cl)OCCCCCCCCCCCCNC(=O)[C@@H]1CN(C(=O)c2ccc(C(=O)N3C[C@@H](C(=O)N[C@H]4C[C@@H]4c4ccccc4)[C@H](C(=O)N[C@H]4C[C@@H]4c4ccccc4)C3)cc2)C[C@H]1C(=O)N[C@H]1C[C@@H]1c1ccccc1 | 100% | 300% | – |
| CC(C)(C)OC(=O)COCCCCCCCCCCCCNC(=O)[C@@H]1CN(C(=O)c2ccc(C(=O)N3C[C@@H](C(=O)N[C@H]4C[C@@H]4c4ccccc4)[C@H](C(=O)N[C@H]4C[C@@H]4c4ccccc4)C3)cc2)C[C@H]1C(=O)N[C@H]1C[C@@H]1c1ccccc1 | 100% | 270% | – |
